Reference: ChEMBL document CHEMBL1250442, “Inhibiting gene expression at transcription start sites in chromosomal DNA with antigene RNAs” (Nat Chem Biol, 2005)
The source made the active and inactive calls. No cut-off for these calls is given here.

Experiments:
T47D [1] = experiment: Inhibition of PR-A gene expression in human T47D cells at 25 nM by syber green assay in presence of 10 nM estradiol; type: functional, cell-based
T47D [2] = experiment: Inhibition of PR-B gene expression in human T47D cells at 25 nM by syber green assay in presence of 10 nM estradiol; type: functional, cell-based
T47D [3] = experiment: Inhibition of PR-A mRNA gene expression in human T47D cells at 100 nM by syber green assay; type: functional
Method in brief: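 T47D cells plated at 80,000/well without antibiotics two days before Oligofectamine transfection with agRNA duplex (25 or 100 nM final); medium changed at 24 h, harvest day 5 unless stated otherwise. TRIzol total RNA; PR mRNA by real-time PCR with SYBR Green: 50 °C 2 min, 95 °C 10 min, 40 cycles 95 °C 15 s/60 °C 1 min.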

T47D [4] = experiment: Inhibition of PR-B mRNA gene expression in human T47D cells at 100 nM by syber green assay; type: functional
Method in brief: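 T47D cells in RPMI-1640 with 10% FBS, NEAA, insulin, 37 °C, 5% CO2. Plated two days before transfection without antibiotics. Oligofectamine-mediated duplex RNA transfection at 100 nM final, medium changed at 24 h, harvest five days post-transfection. Total RNA extracted with TRIzol. hPR mRNA quantified by SYBR Green qPCR: 50 °C 2 min, 95 °C 10 min, then 40 cycles of 95 °C 15 s / 60 °C 1 min.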

T47D [5] = experiment: Inhibition of major vault protein expression in human T47D cells at 100 nM by syber green assay; type: functional, cell-based
T47D [6] = experiment: Inhibition of cyclooxygenase-2 expression in human T47D cells at 25 nM by syber green assay; type: functional, cell-based
T47D [7] = experiment: Inhibition of androgen receptor expression in human T47D cells after 12 days at 100 nM by syber green assay; type: functional, cell-based
Method in brief: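 AR expression in T47D cells, grown in RPMI-1640 with 10% FBS, NEAA and insulin. Plated antibiotic-free two days before Oligofectamine transfection with 100 nM duplex RNA; medium replaced after 24 h. TRIzol total RNA. SYBR Green real-time PCR: 50 °C 2 min, 95 °C 10 min, 40 cycles of 95 °C 15 s and 60 °C 1 min.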

SMILES	inhibition (T47D [1])	inhibition (T47D [2])	inhibition at 0.1 µM (T47D [3]) [%]	inhibition at 0.1 µM (T47D [4]) [%]	inhibition (T47D [5])	inhibition (T47D [6])	inhibition (T47D [7])
Cc1cn(CC(=O)N(CCNC(=O)CN(CCNC(=O)CN(CCNC(=O)CN(CCNC(=O)CN(CCNC(=O)CN(CCNC(=O)CN(CCNC(=O)CN(CCNC(=O)CN(CCNC(=O)CN(CCNC(=O)CN(CCNC(=O)CN(CCNC(=O)CN(CCNC(=O)CN(CCNC(=O)CN(CCNC(=O)CN(CCNC(=O)CN(CCNC(=O)CN(CCNC(=O)CN(CCNC(=O)CN(CCNC(=O)CN)C(=O)Cn2cnc3c(N)ncnc32)C(=O)Cn2cnc3c(=O)[nH]c(N)nc32)C(=O)Cn2cnc3c(=O)[nH]c(N)nc32)C(=O)Cn2ccc(N)nc2=O)C(=O)Cn2cnc3c(N)ncnc32)C(=O)Cn2cnc3c(=O)[nH]c(N)nc32)C(=O)Cn2cnc3c(=O)[nH]c(N)nc32)C(=O)Cn2cnc3c(=O)[nH]c(N)nc32)C(=O)Cn2ccc(=O)[nH]c2=O)C(=O)Cn2cnc3c(=O)[nH]c(N)nc32)C(=O)Cn2cnc3c(N)ncnc32)C(=O)Cn2cnc3c(=O)[nH]c(N)nc32)C(=O)Cn2cnc3c(N)ncnc32)C(=O)Cn2cnc3c(=O)[nH]c(N)nc32)C(=O)Cn2ccc(=O)[nH]c2=O)C(=O)Cn2ccc(=O)[nH]c2=O)C(=O)Cn2ccc(N)nc2=O)C(=O)Cn2ccc(N)nc2=O)C(=O)Cn2ccc(N)nc2=O)CC(=O)NCCN(CC(=O)NCC(=O)O)C(=O)Cn2cc(C)c(=O)[nH]c2=O)c(=O)[nH]c1=O	Active	Active	81	81	Active		
Cc1cn(CC(=O)N(CCNC(=O)CN(CCNC(=O)CN(CCNC(=O)CN(CCNC(=O)CN(CCNC(=O)CN(CCNC(=O)CN(CCNC(=O)CN(CCNC(=O)CN(CCNC(=O)CN(CCNC(=O)CN(CCNC(=O)CN(CCNC(=O)CN(CCNC(=O)CN(CCNC(=O)CN(CCNC(=O)CN(CCNC(=O)CN(CCNC(=O)CN(CCNC(=O)CN(CCNC(=O)CN(CCNC(=O)CN)C(=O)Cn2ccc(=O)[nH]c2=O)C(=O)Cn2ccc(=O)[nH]c2=O)C(=O)Cn2cnc3c(N)ncnc32)C(=O)Cn2cnc3c(=O)[nH]c(N)nc32)C(=O)Cn2ccc(N)nc2=O)C(=O)Cn2cnc3c(=O)[nH]c(N)nc32)C(=O)Cn2cnc3c(N)ncnc32)C(=O)Cn2ccc(N)nc2=O)C(=O)Cn2ccc(N)nc2=O)C(=O)Cn2cnc3c(N)ncnc32)C(=O)Cn2cnc3c(N)ncnc32)C(=O)Cn2ccc(=O)[nH]c2=O)C(=O)Cn2ccc(=O)[nH]c2=O)C(=O)Cn2cnc3c(=O)[nH]c(N)nc32)C(=O)Cn2ccc(=O)[nH]c2=O)C(=O)Cn2ccc(N)nc2=O)C(=O)Cn2cnc3c(N)ncnc32)C(=O)Cn2ccc(=O)[nH]c2=O)C(=O)Cn2cnc3c(N)ncnc32)CC(=O)NCCN(CC(=O)NCC(=O)O)C(=O)Cn2cc(C)c(=O)[nH]c2=O)c(=O)[nH]c1=O	Active		81	81		Active	
Cc1cn(CC(=O)N(CCNC(=O)CN(CCNC(=O)CN(CCNC(=O)CN(CCNC(=O)CN(CCNC(=O)CN(CCNC(=O)CN(CCNC(=O)CN(CCNC(=O)CN(CCNC(=O)CN(CCNC(=O)CN(CCNC(=O)CN(CCNC(=O)CN(CCNC(=O)CN(CCNC(=O)CN(CCNC(=O)CN(CCNC(=O)CN(CCNC(=O)CN(CCNC(=O)CN(CCNC(=O)CN(CCNC(=O)CN)C(=O)Cn2ccc(=O)[nH]c2=O)C(=O)Cn2ccc(N)nc2=O)C(=O)Cn2cnc3c(=O)[nH]c(N)nc32)C(=O)Cn2cnc3c(=O)[nH]c(N)nc32)C(=O)Cn2ccc(=O)[nH]c2=O)C(=O)Cn2ccc(=O)[nH]c2=O)C(=O)Cn2cnc3c(N)ncnc32)C(=O)Cn2cnc3c(=O)[nH]c(N)nc32)C(=O)Cn2ccc(N)nc2=O)C(=O)Cn2cnc3c(=O)[nH]c(N)nc32)C(=O)Cn2cnc3c(N)ncnc32)C(=O)Cn2ccc(N)nc2=O)C(=O)Cn2ccc(N)nc2=O)C(=O)Cn2cnc3c(N)ncnc32)C(=O)Cn2cnc3c(N)ncnc32)C(=O)Cn2ccc(=O)[nH]c2=O)C(=O)Cn2ccc(=O)[nH]c2=O)C(=O)Cn2cnc3c(N)ncnc32)C(=O)Cn2ccc(=O)[nH]c2=O)CC(=O)NCCN(CC(=O)NCC(=O)O)C(=O)Cn2cc(C)c(=O)[nH]c2=O)c(=O)[nH]c1=O	Active		71	71		Active	
Cc1cn(CC(=O)N(CCNC(=O)CN(CCNC(=O)CN(CCNC(=O)CN(CCNC(=O)CN(CCNC(=O)CN(CCNC(=O)CN(CCNC(=O)CN(CCNC(=O)CN(CCNC(=O)CN(CCNC(=O)CN(CCNC(=O)CN(CCNC(=O)CN(CCNC(=O)CN(CCNC(=O)CN(CCNC(=O)CN(CCNC(=O)CN(CCNC(=O)CN(CCNC(=O)CN(CCNC(=O)CN(CCNC(=O)CN)C(=O)Cn2ccc(=O)[nH]c2=O)C(=O)Cn2ccc(N)nc2=O)C(=O)Cn2ccc(=O)[nH]c2=O)C(=O)Cn2ccc(N)nc2=O)C(=O)Cn2ccc(N)nc2=O)C(=O)Cn2cnc3c(N)ncnc32)C(=O)Cn2ccc(N)nc2=O)C(=O)Cn2ccc(N)nc2=O)C(=O)Cn2ccc(=O)[nH]c2=O)C(=O)Cn2ccc(N)nc2=O)C(=O)Cn2ccc(N)nc2=O)C(=O)Cn2ccc(N)nc2=O)C(=O)Cn2cnc3c(N)ncnc32)C(=O)Cn2cnc3c(=O)[nH]c(N)nc32)C(=O)Cn2ccc(N)nc2=O)C(=O)Cn2cnc3c(=O)[nH]c(N)nc32)C(=O)Cn2ccc(N)nc2=O)C(=O)Cn2ccc(N)nc2=O)C(=O)Cn2ccc(N)nc2=O)CC(=O)NCCN(CC(=O)NCC(=O)O)C(=O)Cn2cc(C)c(=O)[nH]c2=O)c(=O)[nH]c1=O	Active	Active	< 20	< 20			Active
Cc1cn(CC(=O)N(CCNC(=O)CN(CCNC(=O)CN(CCNC(=O)CN(CCNC(=O)CN(CCNC(=O)CN(CCNC(=O)CN(CCNC(=O)CN(CCNC(=O)CN(CCNC(=O)CN(CCNC(=O)CN(CCNC(=O)CN(CCNC(=O)CN(CCNC(=O)CN(CCNC(=O)CN(CCNC(=O)CN(CCNC(=O)CN(CCNC(=O)CN(CCNC(=O)CN(CCNC(=O)CN(CCNC(=O)CN)C(=O)Cn2cnc3c(=O)[nH]c(N)nc32)C(=O)Cn2ccc(N)nc2=O)C(=O)Cn2ccc(=O)[nH]c2=O)C(=O)Cn2ccc(N)nc2=O)C(=O)Cn2ccc(=O)[nH]c2=O)C(=O)Cn2ccc(N)nc2=O)C(=O)Cn2ccc(N)nc2=O)C(=O)Cn2cnc3c(N)ncnc32)C(=O)Cn2ccc(N)nc2=O)C(=O)Cn2ccc(N)nc2=O)C(=O)Cn2ccc(=O)[nH]c2=O)C(=O)Cn2ccc(N)nc2=O)C(=O)Cn2ccc(N)nc2=O)C(=O)Cn2ccc(N)nc2=O)C(=O)Cn2cnc3c(N)ncnc32)C(=O)Cn2cnc3c(=O)[nH]c(N)nc32)C(=O)Cn2ccc(N)nc2=O)C(=O)Cn2cnc3c(=O)[nH]c(N)nc32)C(=O)Cn2ccc(N)nc2=O)CC(=O)NCCN(CC(=O)NCC(=O)O)C(=O)Cn2cc(C)c(=O)[nH]c2=O)c(=O)[nH]c1=O	Active	Active	92	92			Active
Cc1cn(CC(=O)N(CCNC(=O)CN(CCNC(=O)CN(CCNC(=O)CN(CCNC(=O)CN(CCNC(=O)CN(CCNC(=O)CN(CCNC(=O)CN(CCNC(=O)CN(CCNC(=O)CN(CCNC(=O)CN(CCNC(=O)CN(CCNC(=O)CN(CCNC(=O)CN(CCNC(=O)CN(CCNC(=O)CN(CCNC(=O)CN(CCNC(=O)CN(CCNC(=O)CN(CCNC(=O)CN(CCNC(=O)CN)C(=O)Cn2ccc(N)nc2=O)C(=O)Cn2cnc3c(N)ncnc32)C(=O)Cn2ccc(N)nc2=O)C(=O)Cn2ccc(N)nc2=O)C(=O)Cn2ccc(=O)[nH]c2=O)C(=O)Cn2ccc(N)nc2=O)C(=O)Cn2ccc(N)nc2=O)C(=O)Cn2ccc(N)nc2=O)C(=O)Cn2cnc3c(N)ncnc32)C(=O)Cn2cnc3c(=O)[nH]c(N)nc32)C(=O)Cn2ccc(N)nc2=O)C(=O)Cn2cnc3c(=O)[nH]c(N)nc32)C(=O)Cn2ccc(N)nc2=O)C(=O)Cn2ccc(N)nc2=O)C(=O)Cn2ccc(N)nc2=O)C(=O)Cn2ccc(N)nc2=O)C(=O)Cn2ccc(N)nc2=O)C(=O)Cn2ccc(=O)[nH]c2=O)C(=O)Cn2ccc(N)nc2=O)CC(=O)NCCN(CC(=O)NCC(=O)O)C(=O)Cn2cc(C)c(=O)[nH]c2=O)c(=O)[nH]c1=O	Active	Active	100	100			Active
Cc1cn(CC(=O)N(CCNC(=O)CN(CCNC(=O)CN(CCNC(=O)CN(CCNC(=O)CN(CCNC(=O)CN(CCNC(=O)CN(CCNC(=O)CN(CCNC(=O)CN(CCNC(=O)CN(CCNC(=O)CN(CCNC(=O)CN(CCNC(=O)CN(CCNC(=O)CN(CCNC(=O)CN(CCNC(=O)CN(CCNC(=O)CN(CCNC(=O)CN(CCNC(=O)CN(CCNC(=O)CN(CCNC(=O)CN)C(=O)Cn2ccc(=O)[nH]c2=O)C(=O)Cn2ccc(N)nc2=O)C(=O)Cn2ccc(N)nc2=O)C(=O)Cn2cnc3c(N)ncnc32)C(=O)Cn2ccc(N)nc2=O)C(=O)Cn2ccc(N)nc2=O)C(=O)Cn2ccc(=O)[nH]c2=O)C(=O)Cn2ccc(N)nc2=O)C(=O)Cn2ccc(N)nc2=O)C(=O)Cn2ccc(N)nc2=O)C(=O)Cn2cnc3c(N)ncnc32)C(=O)Cn2cnc3c(=O)[nH]c(N)nc32)C(=O)Cn2ccc(N)nc2=O)C(=O)Cn2cnc3c(=O)[nH]c(N)nc32)C(=O)Cn2ccc(N)nc2=O)C(=O)Cn2ccc(N)nc2=O)C(=O)Cn2ccc(N)nc2=O)C(=O)Cn2ccc(N)nc2=O)C(=O)Cn2ccc(N)nc2=O)CC(=O)NCCN(CC(=O)NCC(=O)O)C(=O)Cn2cc(C)c(=O)[nH]c2=O)c(=O)[nH]c1=O	Active	Active	34	34			Active
